Test results from ChEMBL document CHEMBL2390927, “Design, synthesis and antimicrobial evaluation of novel benzimidazole type of Fluconazole analogues and their synergistic effects with Chloromycin, Norfloxacin and Fluconazole” (2013).
Converted amounts (≈) assume the structure as drawn.

What was measured:
Candida [1] = test: Antifungal activity against Candida mycoderma after 24 hrs by two-fold serial dilution method; type: functional
In short: (§1)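 Spore suspension in sterile distilled water from one-day-old cultures on Sabouraud agar, final 1–5 × 10³ spore mL⁻¹. Compound stocks diluted in sterile RPMI 1640 as two-fold serial dilutions in microdilution plates. MIC is the lowest concentration completely inhibiting growth. Growth monitored visually and spectrophotometrically, in triplicate.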

Candida albicans [2] = test: Antifungal activity against Candida albicans ATCC 76615 after 24 hrs by two-fold serial dilution method; type: functional; conditions: ATCC 76615, 24 h; in short: as §1
Pseudomonas aeruginosa [3] = test: Ratio of chloromycin MIC to compound MIC for Pseudomonas aeruginosa ATCC 27853; type: functional
Escherichia coli [4] = test: Ratio of chloromycin MIC to compound MIC for Escherichia coli JM109; type: functional
Salmonella typhi [5] = test: Antibacterial activity against Bacillus typhi after 24 hrs by two-fold serial dilution method; type: functional, Salmonella enterica subsp. enterica serovar Typhi; conditions: Salmonella enterica
In short: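 Two-fold serial dilution in 96-well plates following NCCLS; compounds dissolved in DMSO as stocks, then diluted in Mueller-Hinton broth; bacterial suspension adjusted with sterile saline to 1 × 10⁵ CFU; MIC taken as lowest concentration completely inhibiting growth, monitored visually and spectrophotometrically; DMSO-plus-inoculum well as solvent control; triplicate.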

Pseudomonas aeruginosa [6] = test: Antibacterial activity against Pseudomonas aeruginosa ATCC 27853 after 24 hrs by two-fold serial dilution method; type: functional; conditions: ATCC 27853, 24 h
In short: (§2)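 MIC taken as the lowest concentration giving complete growth inhibition, by standard two-fold serial dilution in 96-well plates following NCCLS. Stocks in DMSO, diluted in Mueller–Hinton broth. Inoculum adjusted with sterile saline to 1 × 10⁵ CFU. DMSO with inoculum and no drug served as solvent control. Growth read visually and spectrophotometrically, in triplicate.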

Escherichia coli [7] = test: Antibacterial activity against Escherichia coli JM109 after 24 hrs by two-fold serial dilution method; type: functional; conditions: JM109, 24 h
Bacillus [8] = test: Antibacterial activity against Bacillus proteus ATCC 13315 after 24 hrs by two-fold serial dilution method; type: functional; conditions: ATCC 13315, 24 h; in short: as §2
Micrococcus luteus [9] = test: Antibacterial activity against Micrococcus luteus ATCC 4698 after 24 hrs by two-fold serial dilution method; type: functional; conditions: ATCC 4698, 24 h; in short: as §2
Bacillus subtilis [10] = test: Antibacterial activity against Bacillus subtilis ATCC 21216 after 24 hrs by two-fold serial dilution method; type: functional; conditions: ATCC 21216, 24 h; in short: as §2
Staphylococcus aureus [11] = test: Antibacterial activity against methicillin-resistant Staphylococcus aureus N315 after 24 hrs by two-fold serial dilution method; type: functional; conditions: N315, 24 h
Staphylococcus aureus [12] = test: Antibacterial activity against Staphylococcus aureus ATCC 6538 after 24 hrs by two-fold serial dilution method; type: functional; conditions: ATCC 6538, 24 h
Staphylococcus aureus [13] = test: Ratio of norfloxacin MIC to compound MIC for Staphylococcus aureus ATCC 6538; type: functional
Staphylococcus aureus [14] = test: Ratio of chloromycin MIC to compound MIC for Staphylococcus aureus ATCC 6538; type: functional
Saccharomyces cerevisiae [15] = test: Ratio of fluconazole MIC to compound MIC for Saccharomyces cerevisiae; type: functional
Candida [16] = test: Ratio of fluconazole MIC to compound MIC for Candida mycoderma; type: functional
Aspergillus flavus [17] = test: Antifungal activity against Aspergillus flavus after 24 hrs by two-fold serial dilution method; type: functional; in short: as §1
Cyberlindnera jadinii [18] = test: Antifungal activity against Candida utilis after 24 hrs by two-fold serial dilution method; type: functional; conditions: Williopsis jadinii; in short: as §1
Saccharomyces cerevisiae [19] = test: Antifungal activity against Saccharomyces cerevisiae after 24 hrs by two-fold serial dilution method; type: functional; in short: as §1
Aspergillus flavus [20] = test: Potentiation of fluconazole-induced antifungal activity against Aspergillus flavus at 4 times MIC after 24 hrs by two-fold serial dilution method; type: functional
Saccharomyces cerevisiae [21] = test: Potentiation of fluconazole-induced antifungal activity against Saccharomyces cerevisiae at 4 times MIC after 24 hrs by two-fold serial dilution method; type: functional
Cyberlindnera jadinii [22] = test: Potentiation of fluconazole-induced antifungal activity against Candida utilis at 8 times MIC after 24 hrs by two-fold serial dilution method; type: functional
Candida [23] = test: Potentiation of fluconazole-induced antifungal activity against Candida mycoderma at 4 times MIC after 24 hrs by two-fold serial dilution method; type: functional
Candida albicans [24] = test: Potentiation of fluconazole-induced antifungal activity against Candida albicans ATCC 76615 at 4 times MIC after 24 hrs by two-fold serial dilution method; type: functional
Salmonella typhi [25] = test: Potentiation of norfloxacin-induced antibacterial activity against Bacillus typhi at 4 times MIC after 24 hrs by two-fold serial dilution method; type: functional, Salmonella enterica subsp. enterica serovar Typhi
Pseudomonas aeruginosa [26] = test: Potentiation of norfloxacin-induced antibacterial activity against Pseudomonas aeruginosa ATCC 27853 at 2 times MIC after 24 hrs by two-fold serial dilution method; type: functional
Escherichia coli [27] = test: Potentiation of norfloxacin-induced antibacterial activity against Escherichia coli JM109 at 2 times MIC after 24 hrs by two-fold serial dilution method; type: functional
Bacillus [28] = test: Potentiation of norfloxacin-induced antibacterial activity against Bacillus proteus ATCC 13315 at 2 times MIC after 24 hrs by two-fold serial dilution method; type: functional
Micrococcus luteus [29] = test: Potentiation of norfloxacin-induced antibacterial activity against Micrococcus luteus ATCC 4698 at 2 times MIC after 24 hrs by two-fold serial dilution method; type: functional
Bacillus subtilis [30] = test: Potentiation of norfloxacin-induced antibacterial activity against Bacillus subtilis ATCC 21216 at 2 times MIC after 24 hrs by two-fold serial dilution method; type: functional
Staphylococcus aureus [31] = test: Potentiation of norfloxacin-induced antibacterial activity against Staphylococcus aureus ATCC 6538 at MIC after 24 hrs by two-fold serial dilution method; type: functional
Salmonella typhi [32] = test: Potentiation of chloromycin-induced antibacterial activity against Bacillus typhi at 4 times MIC after 24 hrs by two-fold serial dilution method; type: functional, Salmonella enterica subsp. enterica serovar Typhi
Pseudomonas aeruginosa [33] = test: Potentiation of chloromycin-induced antibacterial activity against Pseudomonas aeruginosa ATCC 27853 at 2 times MIC after 24 hrs by two-fold serial dilution method; type: functional
Escherichia coli [34] = test: Potentiation of chloromycin-induced antibacterial activity against Escherichia coli JM109 at MIC after 24 hrs by two-fold serial dilution method; type: functional
Bacillus [35] = test: Potentiation of chloromycin-induced antibacterial activity against Bacillus proteus ATCC 13315 at 2 times MIC after 24 hrs by two-fold serial dilution method; type: functional
Micrococcus luteus [36] = test: Potentiation of chloromycin-induced antibacterial activity against Micrococcus luteus ATCC 4698 at 2 times MIC after 24 hrs by two-fold serial dilution method; type: functional
Bacillus subtilis [37] = test: Potentiation of chloromycin-induced antibacterial activity against Bacillus subtilis ATCC 21216 at 4 times MIC after 24 hrs by two-fold serial dilution method; type: functional
Staphylococcus aureus [38] = test: Potentiation of chloromycin-induced antibacterial activity against Staphylococcus aureus ATCC 6538 at MIC after 24 hrs by two-fold serial dilution method; type: functional

Row | Compound | MIC (Candida [1]) | MIC (Candida albicans [2]) | MIC (Salmonella typhi [5]) | MIC (Pseudomonas aeruginosa [6]) | MIC (Escherichia coli [7]) | MIC (Bacillus [8]) | MIC (Micrococcus luteus [9]) | MIC (Bacillus subtilis [10]) | MIC (Staphylococcus aureus [11]) | MIC (Staphylococcus aureus [12]) | MIC (Aspergillus flavus [17]) | MIC (Cyberlindnera jadinii [18]) | MIC (Saccharomyces cerevisiae [19]) | further results
1 | FC(F)(F)c1cc(NCc2nc3ccccc3[nH]2)cc(C(F)(F)F)c1 | 2 µg/mL (≈ 5.57 µM) | 2 µg/mL (≈ 5.57 µM) | 2 µg/mL (≈ 5.57 µM) | 4 µg/mL (≈ 11.1 µM) | 2 µg/mL (≈ 5.57 µM) | 2 µg/mL (≈ 5.57 µM) | 8 µg/mL (≈ 22.3 µM) | 4 µg/mL (≈ 11.1 µM) | 16 µg/mL (≈ 44.5 µM) | 2 µg/mL (≈ 5.57 µM) | 8 µg/mL (≈ 22.3 µM) | 8 µg/mL (≈ 22.3 µM) | 2 µg/mL (≈ 5.57 µM) | Ratio (Pseudomonas aeruginosa [3]): 4; Ratio (Escherichia coli [4]): 8; Ratio (Staphylococcus aureus [13]): 4; Ratio (Staphylococcus aureus [14]): 4; Ratio (Saccharomyces cerevisiae [15]): 8; Ratio (Candida [16]): 2
2 | Fc1ccc(CN(Cc2nc3ccccc3[nH]2)c2cc(C(F)(F)F)cc(C(F)(F)F)c2)c(F)c1 | 32 µg/mL (≈ 65.9 µM) | 16 µg/mL (≈ 33 µM) | 32 µg/mL (≈ 65.9 µM) | 16 µg/mL (≈ 33 µM) | 16 µg/mL (≈ 33 µM) | 16 µg/mL (≈ 33 µM) | 8 µg/mL (≈ 16.5 µM) | 16 µg/mL (≈ 33 µM) | 32 µg/mL (≈ 65.9 µM) | 8 µg/mL (≈ 16.5 µM) | 16 µg/mL (≈ 33 µM) | 32 µg/mL (≈ 65.9 µM) | 16 µg/mL (≈ 33 µM) | fractional inhibitory concentration index (FICI) (Aspergillus flavus [20]): 0.375; fractional inhibitory concentration index (FICI) (Saccharomyces cerevisiae [21]): 0.375; fractional inhibitory concentration index (FICI) (Cyberlindnera jadinii [22]): 0.5; fractional inhibitory concentration index (FICI) (Candida [23]): 0.25; fractional inhibitory concentration index (FICI) (Candida albicans [24]): 0.25; fractional inhibitory concentration index (FICI) (Salmonella typhi [25]): 0.25; fractional inhibitory concentration index (FICI) (Pseudomonas aeruginosa [26]): 0.375; fractional inhibitory concentration index (FICI) (Escherichia coli [27]): 0.375; fractional inhibitory concentration index (FICI) (Bacillus [28]): 0.25; fractional inhibitory concentration index (FICI) (Micrococcus luteus [29]): 0.375; fractional inhibitory concentration index (FICI) (Bacillus subtilis [30]): 0.25; fractional inhibitory concentration index (FICI) (Staphylococcus aureus [31]): 0.25; fractional inhibitory concentration index (FICI) (Salmonella typhi [32]): 0.25; fractional inhibitory concentration index (FICI) (Pseudomonas aeruginosa [33]): 0.25; fractional inhibitory concentration index (FICI) (Escherichia coli [34]): 0.25; fractional inhibitory concentration index (FICI) (Bacillus [35]): 0.25; fractional inhibitory concentration index (FICI) (Micrococcus luteus [36]): 0.5; fractional inhibitory concentration index (FICI) (Bacillus subtilis [37]): 0.375; fractional inhibitory concentration index (FICI) (Staphylococcus aureus [38]): 0.25
